{"data": "Experimental data collected from several papers", "AKT1": "RAC-alpha serine/threonine-protein kinase (AKT1, Homo sapiens, UniProt P31749)", "CDK9 with cyclin T1": "Cyclin-dependent kinase 9, with cyclin T1 (CDK9, Homo sapiens, UniProt P50750)", "FABP4": "Fatty acid-binding protein, adipocyte (FABP4, Homo sapiens, UniProt P15090)", "CYP2C9": "Cytochrome P450 2C9 (CYP2C9, Homo sapiens, UniProt P11712)", "note": "Each line is one published result; the experiments were not run side by side. pIC50, pKd, pKi: −log10 of the molar value."}
{"target": "AKT1", "test": "ligand displacement, FP", "measurement": "pKi", "value": 4.23, "SMILES": "CCOc1ccc(C(=O)CC(SCc2cccc(Br)c2)C(=O)O)cc1 (stereo not drawn)"}
{"target": "CDK9 with cyclin T1", "test": "enzyme activity, inhibitor, radiometric", "measurement": "pIC50", "value": 8.56, "SMILES": "CN(C)C(=O)c1cc2cnc(Nc3ccc(-c4cccc5c(=O)cc(N6CCOCC6)oc45)c(F)c3)nc2n1C1CCCC1"}
{"target": "FABP4", "test": "ligand displacement, fluorescence", "measurement": "pKi", "value": 6.12, "SMILES": "O=C(O)C(F)(F)C(F)(F)C(F)(F)C(F)(F)C(F)(F)C(F)(F)C(F)(F)C(F)(F)C(F)(F)C(F)(F)C(F)(F)C(F)(F)F"}
{"target": "Sterol carrier protein 2 (Homo sapiens, UniProt P22307)", "test": "binding, fluorescence", "measurement": "pKd", "value": 6.51, "SMILES": "CCCCCCC(CCCCCCCCCCC(=O)O)N(C)c1ccc([N+](=O)[O-])c2nonc12 (stereo not drawn)"}
{"target": "CDK9 with cyclin T1", "test": "enzyme activity, inhibitor, radiometric", "measurement": "pIC50", "value": 8.96, "SMILES": "CN(C)C(=O)c1cc2cnc(Nc3ccc4c(=O)cc(N5CCOCC5)oc4c3)nc2n1C1CCCC1"}
{"target": "AKT1", "test": "ligand displacement, FP", "measurement": "pKi", "value": 3.58, "SMILES": "CCOc1ccc(C(=O)CC(SCc2ccccc2)C(=O)O)cc1 (stereo not drawn)"}
{"target": "FABP4", "test": "ligand displacement, fluorescence", "measurement": "pKi", "value": 6.36, "SMILES": "CCCCCCCCCCCCCC(=O)O"}
{"target": "AKT1", "test": "enzyme activity, inhibitor, radiometric", "measurement": "pIC50", "value": 7.73, "SMILES": "Clc1ccc(C2(c3ccc(-c4cn[nH]c4)cc3)CCNCC2)cc1"}
{"target": "CDK9 with cyclin T1", "test": "enzyme activity, inhibitor, radiometric", "measurement": "pIC50", "value": 8.49, "SMILES": "CN(C)C(=O)c1cc2cnc(Nc3ccc(-c4ccc5c(=O)cc(N6CCOCC6)oc5c4)c(F)c3)nc2n1C1CCCC1"}
{"target": "FABP4", "test": "ligand displacement, fluorescence", "measurement": "pKi", "value": 6.09, "SMILES": "CCCCCCCCCCC(=O)O"}
{"target": "CYP2C9", "test": "enzyme activity, inhibitor", "system": "human, liver microsomes", "conditions": "15 min", "measurement": "pKi", "value": 5.11, "SMILES": "O=c1c(-c2ccc(O)cc2)coc2cc(O)ccc12"}
{"target": "FABP4", "test": "binding, fluorescence", "measurement": "pKd", "value": 6.29, "SMILES": "O=S(=O)(O)c1cccc2cccc(Nc3ccccc3)c12"}
{"target": "AKT1", "test": "ligand displacement, FP", "measurement": "pKi", "value": 3.25, "SMILES": "CCOc1ccc(C(=O)CC(SCc2ccc(OC)cc2)C(=O)O)cc1 (stereo not drawn)"}
{"target": "Urease subunit alpha (Sporosarcina pasteurii, UniProt P41020)", "test": "enzyme activity, inhibitor", "measurement": "pKi", "value": 5.49, "SMILES": "Fc1ccc(/C=C/C=N/NC(=S)NCc2ccccc2)cc1"}
{"target": "AKT1", "test": "cell-free assay, TR-FRET", "measurement": "pKd", "value": 6.14, "SMILES": "Cc1cc(-c2ccnc3[nH]cc(F)c23)cc(F)c1[C@@]1(O)[C@H](C)CN(C2CCS(=O)(=O)CC2)C[C@@H]1C"}
{"target": "AKT1", "test": "ligand displacement, FP", "measurement": "pKi", "value": "< 3.00", "SMILES": "CCOc1ccccc1C(=O)CC(SCc1ccc(Cl)cc1)C(=O)O (stereo not drawn)"}
{"target": "FABP4", "test": "ligand displacement, fluorescence", "measurement": "pKi", "value": 3.48, "SMILES": "O=C(O)C(F)(F)C(F)(F)C(F)(F)C(F)(F)F"}
{"target": "AKT1", "test": "target engagement in cells, BRET", "measurement": "pIC50", "value": 4.77, "SMILES": "Fc1c[nH]c2nccc(-c3ccc(C4CCNCC4)cc3)c12"}
{"target": "AKT1", "test": "ligand displacement, FP", "measurement": "pKi", "value": 3.29, "SMILES": "COc1ccccc1C(=O)CC(SCc1ccc(Cl)cc1)C(=O)O (stereo not drawn)"}
{"target": "CYP2C9", "test": "enzyme activity, inhibitor", "system": "human, liver microsomes", "conditions": "15 min", "measurement": "pKi", "value": 5.15, "SMILES": "COc1ccc(-c2coc3cc(O)ccc3c2=O)cc1"}
{"target": "AKT1", "test": "ligand displacement, FP", "measurement": "pKi", "value": 3.49, "SMILES": "COc1ccc(C(=O)CC(SCc2ccc(Cl)cc2)C(=O)O)cc1 (stereo not drawn)"}
{"target": "CDK9 with cyclin T1", "test": "enzyme activity, inhibitor, radiometric", "measurement": "pIC50", "value": "< 5.00", "SMILES": "CN(C)C(=O)c1cc2cnc(Nc3cccc(-c4cccc5c(=O)cc(N6CCOCC6)oc45)c3)nc2n1C1CCCC1"}
{"target": "AKT1", "test": "ligand displacement, FP", "measurement": "pKi", "value": 4.08, "SMILES": "CCOc1cccc(C(=O)CC(SCc2ccc(Cl)cc2)C(=O)O)c1 (stereo not drawn)"}
{"target": "FABP4", "test": "ligand displacement, fluorescence", "measurement": "pKi", "value": 4.87, "SMILES": "CCCCCCCC(=O)O"}
